Experimental data taken from ChEMBL document CHEMBL1150611, “Gaboroquinones A and B and 4'-O-demethylknipholone-4'-O-beta-D-glucopyranoside, phenylanthraquinones from the roots of Bulbine frutescens” (J Nat Prod, 2002).
Values after ≈ are worked out from the molar mass of the structure shown.

Assays:
Plasmodium falciparum [1] = assay: Antiplasmodial activity against chloroquine and pyrimethamine-resistant Plasmodium falciparum K1 infected human erythrocytes after 48 hrs by [3H]hypoxanthine uptake; format: functional, organism-based
Method in brief: (§1)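 Top test concentration was 5.0 µg mL-1.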

Plasmodium falciparum [2] = assay: Antiplasmodial activity against multi drug-sensitive Plasmodium falciparum NF54 infected human erythrocytes after 48 hrs by [3H]hypoxanthine uptake; format: functional, organism-based; method in brief: as §1
Trypanosoma cruzi = assay: Trypanocidal activity against trypomastigotes of Trypanosoma cruzi Tulahuen C2C4 infected in rat L6 cells after 4 days; format: functional, organism-based; conditions: L6, 96 h
[3] = system: Trypanosoma brucei rhodesiense; assay: Trypanocidal activity against Trypanosoma brucei rhodesiense STIB 900 after 72 hrs; format: functional, organism-based
L6 = assay: Cytotoxicity against rat L6 cells after 4 days; format: cell-based; conditions: L6, 96 h
Method in brief: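 Mammalian-cell cytotoxicity was tested up to a highest concentration of 90 µg mL-1.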

`COc1cc(O)c(-c2c(CO)cc(O)c3c2C(=O)c2cccc(O)c2C3=O)c(O)c1C(C)=O` [GABOROQUINONE B] showed an IC50 (Plasmodium falciparum [1]) greater than 5 µg/mL, an IC50 (Plasmodium falciparum [2]) greater than 5 µg/mL and an IC50 (Trypanosoma cruzi) greater than 90 µg/mL. The IC50 [3] was 45.5 µg/mL (≈ 101 µM) and the MIC (L6) was greater than 90 µg/mL.
Work on `CC(=O)c1c(O[C@@H]2O[C@H](CO)[C@@H](O)[C@H](O)[C@H]2O)cc(O)c(-c2c(C)cc(O)c3c2C(=O)c2cccc(O)c2C3=O)c1O` [BULBINELONESIDE D] yielded an IC50 (Plasmodium falciparum [1]) of 0.41 µg/mL (≈ 0.704 µM), an IC50 (Plasmodium falciparum [2]) of 0.43 µg/mL (≈ 0.738 µM) and an IC50 (Trypanosoma cruzi) of 6.8 µg/mL (≈ 11.7 µM). The IC50 [3] was 0.7 µg/mL (≈ 1.2 µM) and the MIC (L6) was 90 µg/mL (≈ 155 µM).
Work on `COc1cc(O)c(-c2c(C)cc(O)c3c2C(=O)c2cccc(O)c2C3=O)c(O)c1C(C)=O` [KNIPHOLONE] yielded an IC50 (Plasmodium falciparum [1]) of 0.67 µg/mL (≈ 1.54 µM), an IC50 (Plasmodium falciparum [2]) of 0.91 µg/mL (≈ 2.09 µM) and an IC50 (Trypanosoma cruzi) of 7.6 µg/mL (≈ 17.5 µM). The IC50 [3] was 9.3 µg/mL (≈ 21.4 µM) and the MIC (L6) was 33 µg/mL (≈ 76 µM).
With `COc1c(C(C)=O)c(O)cc(O)c1-c1c(CO)cc(O)c2c1C(=O)c1cccc(O)c1C2=O` [GABOROQUINONE A] the IC50 (Plasmodium falciparum [1]) was 4.8 µg/mL (≈ 10.7 µM), the IC50 (Plasmodium falciparum [2]) was 4.2 µg/mL (≈ 9.33 µM) and the IC50 (Trypanosoma cruzi) was 33.1 µg/mL (≈ 73.5 µM). For the same compound, the IC50 [3] was 5.1 µg/mL (≈ 11.3 µM) and the MIC (L6) was greater than 90 µg/mL.
